A selection: hits, their analogues and other compounds. The true share with any hit is near 3.7%.
KCNK3 block: human KCNK3 channel inhibitors, primary screen, CHO cells, FluxOR thallium flux, B-score | Potassium channel subfamily K member 3 (Homo sapiens), O14649 | FluxOR fluorescence; active compounds read low | B-score at 10 µM | 340,000 compounds, 0.84% hits | AID 602410, 2012;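 active = B-score under library mean minus 4 SD, starting fluorescence ratio at most library mean plus 5 SD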;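 also: more negative B-score means stronger inhibition of thallium flux through KCNK3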
Kir21 inh: inhibitors of mouse Kir2.1 inward-rectifier potassium channel. Inward rectifier potassium channel 2 (Mus musculus), P35561. HEK293-Kir2.1, FluxOR thallium flux fluorescence; active compounds read low. B-score at 10 µM. 310,000 compounds, 0.85% hits;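 active = fluorescence ratio B-score at or below minus 3 SD of library scores, with starting-brightness B-score within 2 SD, cut at about -4.2 in these data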;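 also: channel flux triggered by added potassium and thallium sulfate stimulus; B-score of peak minus minimum fluorescence over baseline after thallium stimulus; more negative B-score means stronger Kir2.1 block with less thallium influx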
hERG rescue: hERG rescue from dofetilide block, primary screen, cell-based, CHO-hERG, FluxOR thallium flux, dofetilide IC70 | dofetilide IC70 present | activation (rescue from dofetilide block), less the hit threshold, % at 10 µM | 310,000 compounds, 0.51% hits;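 active = activation above the mean of controls blocked by dofetilide plus 5 SD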;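 also: thallium influx through hERG after potassium depolarization seen as dye fluorescence rise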
KCNK9 inh: KCNK9 potassium channel inhibitors, primary screen, HEK293 cells, thallium flux; FluxOR thallium flux fluorescence; active compounds read low; 310,000 compounds, 1.2% hits; B-score at 10 µM; Potassium channel subfamily K member 9 (Homo sapiens), Q9NPC2;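 active = ratio B-score over 3 SD below the library mean, with starting fluorescence within 5 SD of its mean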;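 also: negative B-score means less thallium flux so channel inhibition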
Target sequence (Q9NPC2 whole entry, looked up): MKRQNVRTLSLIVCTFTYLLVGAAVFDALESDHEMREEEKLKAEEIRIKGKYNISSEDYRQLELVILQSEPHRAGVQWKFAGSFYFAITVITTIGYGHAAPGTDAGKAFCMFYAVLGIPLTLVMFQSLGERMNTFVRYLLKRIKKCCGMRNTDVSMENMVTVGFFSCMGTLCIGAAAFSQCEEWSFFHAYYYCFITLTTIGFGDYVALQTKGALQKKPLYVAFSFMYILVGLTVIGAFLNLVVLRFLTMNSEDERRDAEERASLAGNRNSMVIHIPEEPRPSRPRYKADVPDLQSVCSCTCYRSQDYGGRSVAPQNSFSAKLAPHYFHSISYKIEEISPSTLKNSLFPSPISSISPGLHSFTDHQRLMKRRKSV
KCNQ1 inh: inhibitors of human KCNQ1 channel, primary screen, cell-based, thallium flux, high-throughput | CHO-K1 KCNQ1, FluxOR thallium flux fluorescence; active compounds read high | Potassium voltage-gated channel subfamily KQT member 1 (Homo sapiens), P51787 | AID 2642, 2010 | 310,000 compounds, 1.3% hits | B-score at 10 µM;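 active = compounds whose thallium flux B-score, printed positive for inhibition, exceeds three library SD while starting fluorescence stays within three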;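 also: channel opened by potassium depolarization with thallium stimulus after 20 min compound exposure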
KCNQ1 act: potentiators or activators of KCNQ1 channel, primary screen, cell-based, thallium flux, high-throughput; Potassium voltage-gated channel subfamily KQT member 1 (Homo sapiens), P51787; CHO-K1 KCNQ1, thallium flux FluxOR fluorescence; active compounds read high; 310,000 compounds, 0.35% hits; B-score at 10 µM;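 active = fluorescence ratio B-score, a plate-corrected score, at least three library SD, with initial intensity B-score within 5 SD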
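Doses: Single concentration per compound, DMSO matched to controls | Test system: KCNQ1-transfected CHO-K1 cells | Timing: 90 min dye loading and 20 min compound exposure, both at room temperature | Measured by: Kinetic FluxOR thallium fluorescence, 10-s 1-Hz baseline, 110-s post-stimulus read | Medium: Assay buffer with matched DMSO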
KCNK9 block conf: KCNK9 potassium channel inhibitors, confirmation, HEK293 cells, thallium flux, duplicate; FluxOR thallium flux fluorescence; shares compounds with KCNK9 inh; inhibition, % at 10 µM; 4,900 compounds, 43% hits;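 active = thallium signal inhibited by more than 5 SD of the compound-free buffer control wells, on both duplicate plates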;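 also: 0% = assay buffer control wells without compound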
Kir2-1 spec: mouse Kir2.1 channel inhibition, confirmation, selectivity assay for KCNK9 modulator project, cell-based, HEK293, thallium flux; inhibition, % at 10 µM; shares compounds with KCNK9 inh; 4,900 compounds, 4% hits; Kir2.1 cells, FluxOR thallium flux fluorescence; AID 492993, 2010;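 active = thallium signal drop more than 5 SD beyond the mean of the no-compound control wells, seen in both duplicate plates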;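 also: signal is fluorescence rise after thallium addition divided by baseline fluorescence; plate controls were assay buffer only for no effect and full block by chlorpromazine control for full effect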
KCNK9 uninduced: thallium flux in non-induced HEK293 cells, confirmation, counter-screen for KCNK9 inhibitor project, cell-based, second counter screen, non-induced KCNK9-HEK293; shares compounds with KCNK9 inh; FluxOR thallium flux; inhibition, % at 10 µM; 4,900 compounds, 40% hits;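 active = thallium signal drop beyond 5 SD of the untreated control mean, on both duplicate plates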;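 also: plate controls were buffer only IC0 wells for no effect and SID17386958 at its maximal inhibitory level for full effect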
Numbers without * were called inactive; i = inactive; x = no result given.

SMILES	KCNK3 block	Kir21 inh	hERG rescue	KCNK9 inh	KCNQ1 inh	KCNQ1 act	KCNK9 block conf	Kir2-1 spec	KCNK9 uninduced
O=C(Cc1c(Cl)cccc1Cl)OCC(=O)N1CCc2ccccc2C1	i	0.34	-12	i	i	i	i	i	i
CCOc1ccc(N(C(=O)c2ccccc2Cl)C2=NC(C)(C)CS2)cc1	i	1	-10	i	i	i	x	x	x
C/C(=C\c1ccccc1)C(=O)N1CCN(c2cccc(C(F)(F)F)c2)CC1	i	0.22	-10	i	i	i	i	i	i
CCOC(=O)c1nnc(-c2ccccc2)nc1N1CC(C)OC(C)C1 (stereo not drawn)	i	-0.13	-6	i	i	i	x	x	x
COc1ccc(NC(=O)COc2ccccc2)c(OC)c1	i	0.18	-8	i	i	i	x	x	x
COc1ccc(CN(C)C(=O)COC(=O)c2cnc(Cl)c(Cl)c2)cc1	i	x	x	x	x	x	x	x	x
COc1ccc(OCc2cc(C(=O)N3CCN(C4CCCC4)CC3)no2)c(Cl)c1	i	0.66	-14	i	i	i	i	i	i
Cc1cccc(C)c1OCC(O)CN1CCC(CN2C(=O)c3cccc4cccc(c34)C2=O)CC1 (stereo not drawn)	i	1.1	-22	i	i	i	i	i	i
c1ccc(-c2nnnn2-c2ccccn2)cc1	i	x	x	x	x	x	x	x	x
CCN(CC)S(=O)(=O)c1cccc(C(=O)NC(C)C(c2cccs2)N2CCCC2)c1 (stereo not drawn)	i	-0.32	-16	i	i	i	x	x	x
O=C(/C=C/c1cccs1)N1CCC2(CC1)Oc1ccc(Cl)cc1C(=O)C21CC(c2ccccc2)=NO1 (stereo not drawn)	i	0.68	-6	i	i	i	x	x	x
Cc1ccccc1C(=O)N1CCN(C(c2ccccc2)c2ccccc2)CC1	i	0	-9	i	i	i	x	x	x
CN(C)c1ccc(N=c2sc3ccccc3n2C)cc1	i	2.2	-1	i	i	i	i	i	i
Cc1ccc(CN2CCN(Cc3ccccc3C(F)(F)F)CC2)cc1	i	-4.5*	-13	i	i	i	i	i	i
NS(=O)(=O)c1ccc(CCNC(=O)CSc2ccc([N+](=O)[O-])cc2)cc1	i	-0.01	-9	i	i	i	x	x	x
CC(=O)c1cccc(NC(=S)NNC(=O)c2ccc(C)c([N+](=O)[O-])c2)c1	i	2.2	-7	i	i	i	x	x	x
CC(C)Cc1nc2n[nH]c(N)c2c2c1CCCC2	i	0.06	2	i	i	i	x	x	x
CC(C)N(C(=O)c1nn(C)c2c1CSc1ccccc1-2)C1CCCCC1	i	0.69	-2	-10*	8*	i	34%*	i	i
CCOc1ccc(NC(=O)C23CC4CC(C2)CC(c2ccccc2)(C4)C3)cc1	i	-0.99	-3	i	i	i	i	i	i
COc1ccc(-c2noc(C3CCCN(S(=O)(=O)c4ccc(C)c(Cl)c4)C3)n2)cc1OC (stereo not drawn)	i	1.7	-15	i	i	i	x	x	x
c1ccc2c(Nc3ccc(N4CCOCC4)cc3)nc(N3CCOCC3)nc2c1	i	0.38	0	i	i	i	x	x	x
Cc1c(C)n(C(=O)CN2CCC(C)CC2)c2ccccc12	i	x	x	x	x	x	x	x	x
O=C(c1ccc(Cl)cc1)C1CCCN(C(=O)c2csnn2)C1 (stereo not drawn)	i	0	-4	i	i	i	x	x	x
CC1=C(C(=O)OC(C)C)C(c2cccc(F)c2)N2C(=O)C(C)SC2=N1 (stereo not drawn)	i	-0.61	-14	-13*	i	i	56%*	i	54%*
Cc1ccc(CNC(=O)c2ccc(CNS(=O)(=O)c3ccc4c(c3)C(C)(C)C(=O)N4C)cc2)o1	i	1.3	-7	i	i	i	i	i	i
SMILES	KCNK3 block	Kir21 inh	hERG rescue	KCNK9 inh	KCNQ1 inh	KCNQ1 act	KCNK9 block conf	Kir2-1 spec	KCNK9 uninduced
Cc1cc(C(=O)COC(=O)C2=COCCO2)c(C)n1-c1cccc(F)c1	i	0.15	-14	i	i	i	x	x	x
CCc1nnc(NS(=O)(=O)c2ccc(NCc3cc(Br)ccc3O)cc2)s1	i	2.3	-16	i	i	i	i	i	i
CCOC(=O)c1ccc(NS(=O)(=O)c2c(C)nc3sccn3c2=O)cc1	i	0.05	-7	i	i	i	x	x	x
COC(=O)c1cc(NC(=O)c2cccc(C(F)(F)F)c2)c(=O)oc1C	i	-0.84	-6	i	i	i	x	x	x
N#Cc1nc(-c2ccc(Cl)cc2)oc1N1CCCCC1	i	1.6	-2	-8.3*	i	i	i	i	30%*
COc1cc(CN(C)CC2CCCN(CCc3cccc(C(F)(F)F)c3)C2)ccc1O (stereo not drawn)	i	-1.2	-7	i	i	i	x	x	x
Cc1ccc(SCc2ccc(C(=O)N3CCCCC3)cc2)cc1	i	0.86	-6	i	i	i	i	i	i
CCOc1ccccc1N1CCN(C/C=C/c2ccc(N(C)C)cc2)CC1	i	-1.9	-9	i	i	i	i	i	i
COc1ccc(CCNC(=O)CSc2nnc3ccccn23)cc1	i	0.22	-6	i	i	i	x	x	x
Cc1c(N(C)C)nc2ccccc2c1N	i	0.13	0	i	i	i	x	x	x
Cc1ccc2sc(-c3ccc(NC(=O)/C=C\C(=O)O)cc3)nc2c1	i	0.31	-5	i	i	i	x	x	x

Bioassay records as filed in PubChem BioAssay.
